In ChEMBL document CHEMBL3399930, “Rat hormone sensitive lipase inhibition by cyclipostins and their analogs” (Bioorg Med Chem, 2015):

Legend:
Hormone-sensitive lipase [1] = target: T1, Hormone-sensitive lipase (Rattus norvegicus, UniProt P15304); assay: Inhibition of rat hormone sensitive lipase assessed as oleic acid release from [3H]triolein by scintillation counting
T1 sequence (P15304 whole entry): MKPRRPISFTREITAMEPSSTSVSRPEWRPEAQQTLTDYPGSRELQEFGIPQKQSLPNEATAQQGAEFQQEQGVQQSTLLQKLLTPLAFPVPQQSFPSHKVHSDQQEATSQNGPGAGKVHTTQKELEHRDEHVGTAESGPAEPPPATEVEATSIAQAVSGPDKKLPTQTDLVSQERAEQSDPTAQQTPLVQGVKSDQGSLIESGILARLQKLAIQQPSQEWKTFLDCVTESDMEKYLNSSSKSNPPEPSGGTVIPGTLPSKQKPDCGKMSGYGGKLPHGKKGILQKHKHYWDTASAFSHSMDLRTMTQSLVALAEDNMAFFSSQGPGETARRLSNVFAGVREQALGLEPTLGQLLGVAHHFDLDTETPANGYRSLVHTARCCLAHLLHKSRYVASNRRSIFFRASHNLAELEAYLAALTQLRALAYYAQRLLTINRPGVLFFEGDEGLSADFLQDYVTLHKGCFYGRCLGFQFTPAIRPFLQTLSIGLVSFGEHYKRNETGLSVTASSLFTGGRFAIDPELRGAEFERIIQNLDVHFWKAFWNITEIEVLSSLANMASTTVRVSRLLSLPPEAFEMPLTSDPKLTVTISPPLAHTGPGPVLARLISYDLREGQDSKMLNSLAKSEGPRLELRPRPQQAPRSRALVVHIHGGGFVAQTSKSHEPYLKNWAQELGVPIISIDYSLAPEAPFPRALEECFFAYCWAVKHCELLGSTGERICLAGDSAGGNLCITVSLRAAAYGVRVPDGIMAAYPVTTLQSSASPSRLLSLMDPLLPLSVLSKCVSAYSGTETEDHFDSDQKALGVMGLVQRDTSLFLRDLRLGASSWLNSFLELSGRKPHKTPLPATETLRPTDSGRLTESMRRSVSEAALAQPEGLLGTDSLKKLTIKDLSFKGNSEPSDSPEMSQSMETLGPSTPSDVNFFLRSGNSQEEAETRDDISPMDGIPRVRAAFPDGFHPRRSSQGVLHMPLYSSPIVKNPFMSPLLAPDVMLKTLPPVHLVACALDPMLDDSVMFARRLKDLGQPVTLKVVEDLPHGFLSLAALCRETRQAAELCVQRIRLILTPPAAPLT
Outline: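 His-tagged rat HSL expressed in baculovirus-infected Sf9 cells, Ni-NTA purified. Enzyme (20–100 nM) preincubated 30 min on ice with inhibitor-containing PC/PI liposomes, no triolein. Substrate: liposomes of 200 μM PC/PI (3:1 w/w) with 500 μM triolein plus 3H-triolein. Buffer: 25 mM Tris, 150 mM NaCl, 0.2 mM EDTA, 1 mM β-mercaptoethanol, pH 7.4, with 0.2% BSA. Run at 37°C. Samples taken every 10 min (6–8 points), oleate extracted and counted. IC50 is the inhibitor level giving 50% activity, in triplicate.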

Hormone-sensitive lipase [2] = target: T1, Hormone-sensitive lipase; assay: Irreversible inhibition of rat hormone sensitive lipase assessed as relative residual activity by kinetic analysis
Outline: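 Recombinant His-tagged rat HSL, no preincubation, added directly at 37°C to liposomes containing both [3H]triolein and inhibitor, at several inhibitor concentrations. Samples every 3–5 min over 30 min. Released oleic acid extracted and measured by scintillation. Residual activity versus inhibitor concentration and time fitted to an irreversible inactivation scheme (k-2 ≈ 0) to obtain binding and inactivation constants.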

| SMILES | IC50 (Hormone-sensitive lipase [1]) | Ki (Hormone-sensitive lipase [2]) |
| --- | --- | --- |
| CCCCCCCCCCCCCCCCOP1(=O)OCCC(C(=O)OC)=C(C)O1 (stereo not given) | 0.06 µM |  |
| CCCCCCCCCCCCCCCCOP1(=O)OC(C)=C(C(=O)OC)CCC1(F)F (stereo not given) | > 100 µM |  |
| CCCCCCCCCCCCCCCC[C@H]1CC[P@@](=O)(OC)OC(C)=C1C(=O)OC | 10 µM |  |
| CCCCCCCCCCCCCCCO[P@]1(=O)OC[C@@H]2COC(=O)C2=C(C)O1 (racemic) | 0.9 µM |  |
| CCCCCCCCCCCCCCCO[P@]1(=O)OC[C@H]2COC(=O)C2=C(C)O1 (racemic) | 0.075 µM |  |
| CCCCCCCCCCCCCCCO[P@]1(=O)CC[C@@H]2COC(=O)C2=C(C)O1 (racemic) | 0.45 µM |  |
| CCCCCCCCCCCCCCCO[P@]1(=O)CC[C@H]2COC(=O)C2=C(C)O1 (racemic) | 0.47 µM |  |
| CCCCCCCCCCCCCCCCO[P@]1(=O)CC[C@@H]2COC(=O)C2=C(C)O1 (racemic) | 6.9 µM |  |
| CCCCCCCCCCCCCCCCO[P@]1(=O)CC[C@H]2COC(=O)C2=C(C)O1 (racemic) | 0.36 µM |  |
| CCCCCCCCCCCCCCCCCC[C@@H]1CC[P@@](=O)(OC)OC(C)=C1C(=O)OC (relative stereo) | > 100 µM |  |
| CCCCCCCCCCCCCCCC[C@@H]1CC[P@@](=O)(OC)OC(C)=C1C(=O)OC (relative stereo) | 60 µM |  |
| CCCCCCCCCCCC[C@@H]1CC[P@@](=O)(OC)OC(C)=C1C(=O)OC (relative stereo) | 35 µM |  |
| CO[P@]1(=O)OC[C@@H]2COC(=O)C2=C(C)O1 (relative stereo) | > 100 µM |  |
| CCCCCCCCCCCCCCCCO[P@]1(=O)OC[C@@H]2COC(=O)C2=C(C)O1 (relative stereo) | 0.025 µM | 0.04 µM |
| CCCCCCCCCCCCCCCCO[P@]1(=O)OC[C@H]2COC(=O)C2=C(C)O1 (relative stereo) | 0.42 µM |  |
| CCCCCCCCCCCC[C@H]1CC[P@@](=O)(OC)OC(C)=C1C(=O)OC (relative stereo) | 13.5 µM |  |
| CCCCCCCCCCCCCCCCCC[C@H]1CC[P@@](=O)(OC)OC(C)=C1C(=O)OC (relative stereo) | 27 µM |  |
| CO[P@@]1(=O)CC[C@H]2COC(=O)C2=C(C)O1 (relative stereo) | 100 µM |  |
| CO[P@]1(=O)OC[C@H]2COC(=O)C2=C(C)O1 (relative stereo) [CYCLOPHOSTIN] | > 100 µM |  |
